Tests used:
[1] = Selectivity index, ratio of IC50 for rat L6 cells to IC50 for bloodstream form of Trypanosoma brucei 221; type: toxicity, cell-based; conditions: read-out: Ratio IC50
How it was run: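 IC50 ratio, L6 over T. brucei. L6 cells seeded at 1×10^4 mL⁻¹ with compound, 6 days at 37 °C, then resazurin, 8 h more, fluorescence read. Log-phase bloodstream T. brucei 221 in modified Iscove's medium at 0.25 × 105 mL⁻¹, compound range in triplicate, 37 °C; resazurin at 48 h, read after 16 h more.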

Plasmodium falciparum = test: Antiplasmodial activity against chloroquine-resistant Plasmodium falciparum K1 infected in human A+ erythrocytes assessed as inhibition of parasite growth after 48 hrs by LDH assay; type: functional, organism-based; conditions: K1, 48 h
How it was run: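 Ring-stage cultures in human A+ erythrocytes (RPMI 1640, A+ serum, D-glucose), 2.5% haematocrit, 1% parasitaemia; twofold serial dilutions in duplicate, DMSO ≤0.5% final. 48 h at 37 °C under 93% N2/3% O2/4% CO2. Growth read as lactate dehydrogenase activity (APAD, lactate, diaphorase, NBT; 550 nm); % inhibition vs controls; IC50 by linear regression; mean of triplicate experiments.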

[2] = Selectivity index, ratio of IC50 for rat L6 cells to IC50 for chloroquine-resistant Plasmodium falciparum K1; type: toxicity, cell-based; conditions: read-out: Ratio IC50
How it was run: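 IC50 ratio, L6 over P. falciparum K1. L6 cells seeded at 1×10^4 mL⁻¹ with compound, 6 days at 37 °C, resazurin added, fluorescence after 8 h. Parasites in A+ erythrocytes (2.5% haematocrit, 1% parasitaemia) with twofold dilutions, 48 h at 37 °C in low-oxygen gas; growth read by LDH activity at 550 nm.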

L6 = test: Cytotoxicity against rat L6 cells assessed as inhibition of cell growth after 6 days by Spectramax fluorescence plate reader analysis; type: cell-based; conditions: L6, 144 h
How it was run: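 L6 rat skeletal myoblasts seeded at 1×10^4 mL⁻¹ in growth medium containing a range of compound concentrations, incubated 6 days at 37 °C; resazurin added, fluorescence read after a further 8 h. IC50 = concentration inhibiting growth by 50%; mean of triplicate experiments ± SEM.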

Trypanosoma brucei = test: Trypanocidal activity against bloodstream form of Trypanosoma brucei 221 assessed as inhibition of parasite growth at pH 7.4 after 48 hrs by Spectramax plate reader analysis; type: functional, organism-based; conditions: Trypanosoma brucei, 221, 48 h
How it was run: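 Bloodstream-form T. brucei strain 221 grown at 37 °C in modified Iscove's medium; log-phase cells diluted to 0.25 × 10^5 mL⁻¹, exposed to a range of compound concentrations in triplicate at 37 °C. Resazurin added after 48 h, read after a further 16 h. IC50 and IC90 = concentrations inhibiting growth 50% and 90%; mean of triplicate experiments ± SEM.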

Acetylcholinesterase = Acetylcholinesterase (Homo sapiens, UniProt P22303); test: Inhibition of human recombinant AChE using acetylthiocholine iodide as substrate preincubated with enzyme for 20 mins prior to substrate addition by Ellman's method
Sequence of Acetylcholinesterase (P22303 whole entry): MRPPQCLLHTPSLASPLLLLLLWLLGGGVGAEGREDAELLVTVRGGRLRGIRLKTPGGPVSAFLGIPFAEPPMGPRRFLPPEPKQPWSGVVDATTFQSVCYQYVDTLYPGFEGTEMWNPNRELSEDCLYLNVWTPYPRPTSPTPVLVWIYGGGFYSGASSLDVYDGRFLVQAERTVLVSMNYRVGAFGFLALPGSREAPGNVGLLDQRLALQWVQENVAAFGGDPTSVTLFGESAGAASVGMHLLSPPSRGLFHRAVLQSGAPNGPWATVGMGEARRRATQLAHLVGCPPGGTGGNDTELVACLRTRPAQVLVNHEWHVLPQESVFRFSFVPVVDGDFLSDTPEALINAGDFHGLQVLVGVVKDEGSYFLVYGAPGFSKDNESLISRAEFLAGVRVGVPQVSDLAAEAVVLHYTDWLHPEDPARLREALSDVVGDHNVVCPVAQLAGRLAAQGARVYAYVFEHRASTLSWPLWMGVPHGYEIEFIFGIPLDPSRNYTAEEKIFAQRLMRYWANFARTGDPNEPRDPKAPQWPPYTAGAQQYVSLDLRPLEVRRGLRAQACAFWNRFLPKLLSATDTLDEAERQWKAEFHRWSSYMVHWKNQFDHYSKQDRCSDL
How it was run: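 Ellman assay in 0.1 M phosphate buffer pH 8.0 with hAChE 0.02 u/mL and 333 µM DTNB. At least 10 inhibitor concentrations, in duplicate, preincubated 20 min at 37 °C. Then 450 µM acetylthiocholine iodide, 5 min at 37 °C; absorbance at 414 nm against an uninhibited sample. IC50 by non-linear regression; mean ± S.E.M. of at least 4 experiments.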

[3] = Permeability by PAMPA-BBB assay; type: ADME; conditions: read-out: Peff
How it was run: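 Parallel artificial membrane permeation through porcine brain lipid extract, using PBS:EtOH 70:30; effective permeability Pe reported as mean ± SD of three independent experiments.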

[4] = Inhibition of beta-haematin formation by microplate reader analysis relative to hemin; type: physicochemical
How it was run: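 Haemin chloride (8 mM stock in DMSO) mixed with serial compound dilutions (0.5-32 mM) in 25% DMSO; formation initiated with 8 M acetate buffer pH 5.0, 18 h at 37 °C. Pellets washed with DMSO, β-haematin dissolved in 0.1 M NaOH, OD 400 nm read versus drug-free controls; BHIA50 expressed as compound equivalents relative to haemin, by linear regression.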

SMILES | selectivity ratio [1] | IC50 (Plasmodium falciparum) [nM] | selectivity ratio [2] | IC50 (L6) [nM] | IC50 (Trypanosoma brucei) [nM] | IC90 (Trypanosoma brucei) [nM] | IC50 (Acetylcholinesterase) [nM] | Papp [3] [×10⁻⁶ cm/s] | IC50 [4] [equiv]
CC1=CC2Cc3nc4cc(Cl)ccc4c(NCCCN(C)CCCNc4c5c(nc6ccccc46)CCCC5)c3C(C1)C2 (configuration not stated) | < 3.1 | 430 | < 2.3 | < 1000 | 320 | 450 |  |  | 
CC1=CC2Cc3nc4cc(Cl)ccc4c(NCCCCCCCCCCCCNc4c5c(nc6cc(Cl)ccc46)CCCC5)c3C(C1)C2 (configuration not stated) | 9.5 | > 6600 | < 0.85 | 5580 | 590 | 770 | 3.46 | 16.8 | 
CC1=CC2Cc3nc4cc(Cl)ccc4c(NCCCCCCCCCCNc4c5c(nc6ccccc46)CCCC5)c3C(C1)C2 (configuration not stated) | 12 |  |  | 1670 | 140 | 480 |  |  | 
CC1=CC2Cc3nc4ccccc4c(NCCCCCCCCCCNc4c5c(nc6ccccc46)CCCC5)c3C(C1)C2 (configuration not stated) | < 4.2 | 3500 | < 0.29 | < 1000 | 240 | 310 | 6.46 | 6.3 | 
CN(C)[C@@H]1C(O)=C(C(N)=O)C(=O)[C@@]2(O)C(O)=C3C(=O)c4c(O)cccc4[C@@](C)(O)[C@H]3C[C@@H]12 [TETRACYCLINE] |  |  |  |  |  |  |  |  | > 4
CC1=CC2Cc3nc4ccccc4c(NCCCCCCCCCCNc4c5c(nc6cc(Cl)ccc46)CCCC5)c3C(C1)C2 (configuration not stated) | 3.3 | 4360 | 0.25 | 1110 | 340 | 430 | 1.48 | 17.2 | 
CC1=CC2Cc3nc4cc(Cl)ccc4c(NCCCCCCCCCCCCNc4c5c(nc6ccccc46)CCCC5)c3C(C1)C2 (configuration not stated) | 3 | > 6900 | < 0.15 | 1040 | 350 | 520 | 1.92 | 10.8 | 
CC1=C[C@H]2Cc3nc4cc(Cl)ccc4c(NCCCCCCCNc4c5c(nc6ccccc46)CCCC5)c3[C@@H](C1)C2 | 3.5 | 350 | 2.1 | 730 | 210 | 420 |  |  | 
CCC1=C[C@@H]2Cc3nc4cc(Cl)ccc4c(NCCCN4CCC(CC5Cc6cc(OC)c(OC)cc6C5)CC4)c3[C@H](C1)C2 | 8.3 | 810 | 2.7 | 2150 | 260 | 1330 |  |  | 
CC1=CC2Cc3nc4cc(Cl)ccc4c(NCCCCCCCCCCNc4c5c(nc6cc(Cl)ccc46)CCCC5)c3C(C1)C2 (configuration not stated) | 15 | 2100 | 1.3 | 2630 | 170 | 490 |  |  | 
CC1=CC2Cc3nc4ccccc4c(NCCCCCCCCCCCCNc4c5c(nc6cc(Cl)ccc46)CCCC5)c3C(C1)C2 (configuration not stated) | 5 | > 6900 | < 0.4 | 2740 | 550 | 750 | 3.66 | 11 | 
COc1cc2c(cc1OC)C(=O)C(CC1CCN(CCCNc3c4c(nc5ccccc35)CCCC4)CC1)C2 (configuration not stated) | < 3.6 |  |  | < 1000 | 280 | 620 |  |  | 
CC1=CC2Cc3nc4cc(Cl)ccc4c(NCCCCCCCNc4c5c(nc6ccccc46)CCCC5)c3C(C1)C2 (configuration not stated) | < 4.2 | 470 | < 2.1 | < 1000 | 240 | 430 |  |  | 
CCC1=C[C@@H]2Cc3nc4cc(Cl)ccc4c(NCCN4CCC(CC5Cc6cc(OC)c(OC)cc6C5)CC4)c3[C@H](C1)C2 | 22 | > 7050 | < 0.89 | 6290 | 290 | 720 |  |  | 
CC1=CC2Cc3nc4cc(Cl)ccc4c(NCCCCCCCCNc4c5c(nc6cc(Cl)ccc46)CCCC5)c3C(C1)C2 (configuration not stated) | 5.7 | > 7140 | < 0.14 | 970 | 170 | 460 |  |  | 
CC1=CC2Cc3nc4ccccc4c(NCCCCCCCCCCCCNc4c5c(nc6ccccc46)CCCC5)c3C(C1)C2 (configuration not stated) | < 4.8 | > 7300 | < 0.14 | < 1000 | 210 | 280 | 10.1 | 7.3 | 
CC1=C[C@@H]2Cc3nc4cc(Cl)ccc4c(NCCCCCCCNc4c5c(nc6ccccc46)CCCC5)c3[C@H](C1)C2 | < 3.4 | 460 | < 2.2 | < 1000 | 290 | 490 |  |  | 
CCC1=CC2Cc3nc4cc(Cl)ccc4c(NCCN4CCC(CC5Cc6cc(OC)c(OC)cc6C5)CC4)c3C(C1)C2 (configuration not stated) | 12 | > 7140 | < 0.5 | 3550 | 290 | 700 |  |  | 
CC1=CC2Cc3nc4cc(Cl)ccc4c(NCCCCCCCCCNc4c5c(nc6cc(Cl)ccc46)CCCC5)c3C(C1)C2 (configuration not stated) | 167 | > 6820 | < 5.9 | 40000 | 240 | 520 |  |  | 
COc1cc2c(cc1OC)C(=O)C(CC1CCN(CCNc3c4c(nc5cc(Cl)ccc35)CCCC4)CC1)C2 (configuration not stated) | < 10 | 4860 | < 0.62 | < 3000 | 300 | 680 |  |  | 
CC1=CC2Cc3nc4cc(Cl)ccc4c(NCCCCCCCNc4c5c(nc6cc(Cl)ccc46)CCCC5)c3C(C1)C2 (configuration not stated) | < 11 | > 6880 | < 0.44 | < 3000 | 270 | 430 |  |  | 
CC1=CC2Cc3nc4cc(Cl)ccc4c(NCCCCCCNc4c5c(nc6cc(Cl)ccc46)CCCC5)c3C(C1)C2 (configuration not stated) | 2 | 4400 | 0.25 | 1100 | 560 | 790 |  |  | 
COc1cc2c(cc1OC)CC(CC1CCN(CCNc3c4c(nc5cc(Cl)ccc35)CC3C=C(C)CC4C3)CC1)C2 (configuration not stated) | 14 | > 7010 | < 1 | 6760 | 490 | 1180 |  |  | 
CCN(CC)CCCC(C)Nc1ccnc2cc(Cl)ccc12 (configuration not stated) [CHLOROQUINE] |  |  |  |  |  |  |  |  | 0.14
CC1=CC2Cc3nc4cc(Cl)ccc4c(NCCCN(C)CCCNc4c5c(nc6cc(Cl)ccc46)CCCC5)c3C(C1)C2 (configuration not stated) | < 3.6 | 520 | < 1.9 | < 1000 | 280 | 400 |  |  | 
COc1cc2c(cc1OC)C(=O)C(CC1CCN(CCNc3c4c(nc5ccccc35)CCCC4)CC1)C2 (configuration not stated) | < 7.3 | > 8150 | < 0.37 | < 3000 | 410 | 880 |  |  | 
COc1cc2c(cc1OC)CC(CC1CCN(CCNc3c4c(nc5ccccc35)CCCC4)CC1)C2 | < 7.9 | 2600 | < 1.2 | < 3000 | 380 | 790 |  |  | 
COc1cc2c(cc1OC)CC(CC1CCN(CCNc3c4c(nc5cc(Cl)ccc35)CCCC4)CC1)C2 | 2.5 | > 7720 | < 0.31 | 2420 | 970 | 2390 |  |  | 
CC1=CC2Cc3nc4cc(Cl)ccc4c(NCCCCCCNc4c5c(nc6ccccc46)CCCC5)c3C(C1)C2 (configuration not stated) | 2.5 | 2990 | 0.39 | 1170 | 470 | 660 |  |  | 

From ChEMBL document CHEMBL3600329, “Synthesis, biological profiling and mechanistic studies of 4-aminoquinoline-based heterodimeric compounds with dual trypanocidal-antiplasmodial activity” (Bioorg Med Chem, 2015)
